# Measurements taken from ChEMBL document CHEMBL1821704, “Diarylheptanoids from Curcuma kwangsiensis and their inhibitory activity on nitric oxide production in lipopolysaccharide-activated macrophages” (Bioorg Med Chem Lett, 2011).
# Tests used:
# RAW264.7 [1] = experiment: Cytotoxicity against mouse RAW264.7 cells at 100 uM after 24 hrs by MTT assay; format: cell-based; details: raw264.7, 24 h
# RAW264.7 [2] = experiment: Inhibition of LPS-induced nitric oxide production in mouse RAW264.7 cells after 24 hrs by Griess reaction based spectrophotometry; format: functional, cell-based; details: RAW264.7, 24 h
# Method in brief: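 Cells plated at 1 × 10⁵ cells/well and stimulated with LPS, with or without compound, for 24 h at 37 °C. Nitrite was read at 550 nm against a sodium nitrite standard curve. Triplicate wells; mean SD of three independent experiments.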
IC50 (RAW264.7 [2]) [µM],Structure (SMILES),Activity (RAW264.7 [1])
75.7,O=C(CCc1ccc(O)cc1)C[C@@H](O)CCc1ccccc1,Non-toxic
82.8,O=C(CCc1ccc(O)cc1)C[C@@H](O)CCc1ccc(O)c(O)c1,Non-toxic
37.5,COc1cc(CCC(=O)C[C@@H](O)CCc2ccc(O)cc2)ccc1O,Non-toxic
32,CC(=O)O[C@H](CCc1ccc(O)cc1)C[C@H](O)CCc1ccc(O)cc1,Non-toxic
35.5,CC(=O)O[C@H](CCc1ccc(O)c(O)c1)C[C@H](O)CCc1ccc(O)c(O)c1,Toxic
10.7,CC(=O)O[C@H](CCc1ccc(O)cc1)C[C@@H](CCc1ccc(O)c(O)c1)OC(C)=O,Non-toxic
9.52,CC(=O)O[C@@H](CCc1ccc(O)c(O)c1)C[C@@H](O)CCc1ccc(O)cc1,Toxic
9.52,CC(=O)O[C@H](CCc1ccc(O)c(O)c1)C[C@H](O)CCc1ccc(O)cc1,Toxic
7.98,CC(=O)O[C@H](CCc1ccc(O)c(O)c1)C[C@@H](CCc1ccc(O)c(O)c1)OC(C)=O,Toxic
> 100,Oc1ccc(CC[C@@H](O)C[C@@H](O)CCc2ccc(O)cc2)cc1,Non-toxic
9.37,COc1cc(CCC(=O)C[C@@H](O)CCc2ccc(O)c(O)c2)ccc1O,Toxic
11.5,Oc1ccc(CC[C@@H](O)C[C@H](O)CCc2ccc(O)c(O)c2)cc1,Non-toxic
25.8,COc1cc(CC[C@@H](O)C[C@H](O)CCc2ccc(O)c(O)c2)ccc1O,Non-toxic
3.13,Oc1ccc(CC[C@H](O)C[C@H](O)CCc2ccc(O)c(O)c2)cc1 (relative stereo),Toxic
2.81,COc1cc(CC[C@@H](O)C[C@@H](O)CCc2ccc(O)cc2)ccc1O (relative stereo),Non-toxic
2.41,COc1cc(CC[C@@H](O)C[C@@H](O)CCc2ccc(O)cc2)cc(O)c1O (relative stereo),Toxic
> 100,Oc1ccc(CC[C@@H](O)C[C@H](O)CCc2ccc(O)cc2)cc1 [(+)-HANNOKINOL],Non-toxic
,C[C@]12CCC(=O)C=C1CC[C@@H]1[C@@H]2[C@@H](O)C[C@@]2(C)[C@H]1CC[C@]2(O)C(=O)CO [HYDROCORTISONE],Non-toxic
,COc1ccc2c(c1)c(CC(=O)O)c(C)n2C(=O)c1ccc(Cl)cc1 [INDOMETHACIN],Non-toxic
